Reference: ChEMBL document CHEMBL1781995, “Acenaphtho[1,2-b]pyrrole-based selective fibroblast growth factor receptors 1 (FGFR1) inhibitors: design, synthesis, and biological activity” (J Med Chem, 2011)
pIC50: −log10 of the molar value. Active and inactive are the calls of the source. The calls are words filed in the database; no cut-off is given here.

Columns and labels:
WI-38 = assay: Antiproliferative activity against human WI38 cells expressing FGFR after 72 hrs by SRB assay; format: cell-based; conditions: WI-38, 72 h
Summary of the method: (§1)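 Cells seeded and grown 24 h, then exposed to increasing compound concentrations for 72 h without medium change. Fixed with cold 10% TCA 1 h at 4 °C, stained 15 min with 4 mg/mL SRB in 1% acetic acid, rinsed, dye dissolved in 10 mM Tris base, A515 read. Inhibition = (1 − A515treated/A515control)×100; IC50 by Logit method from at least three independent tests.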

BXPC-3 = assay: Antiproliferative activity against human BxPC3 cells expressing FGFR after 72 hrs by SRB assay; format: functional, cell-based; conditions: BXPC-3, 72 h; summary of the method: as §1
T-24 = assay: Antiproliferative activity against human T24 cells expressing FGFR after 72 hrs by SRB assay; format: functional, cell-based; conditions: T-24, 72 h; summary of the method: as §1
[1] = target: T1, Fibroblast growth factor receptor 1 (Homo sapiens, UniProt P11362); assay: Inhibition of FGFR1 using poly(Glu-Tyr)4:1 as substrate after 60 mins by ELISA
Target sequence in this assay (P11362 whole entry): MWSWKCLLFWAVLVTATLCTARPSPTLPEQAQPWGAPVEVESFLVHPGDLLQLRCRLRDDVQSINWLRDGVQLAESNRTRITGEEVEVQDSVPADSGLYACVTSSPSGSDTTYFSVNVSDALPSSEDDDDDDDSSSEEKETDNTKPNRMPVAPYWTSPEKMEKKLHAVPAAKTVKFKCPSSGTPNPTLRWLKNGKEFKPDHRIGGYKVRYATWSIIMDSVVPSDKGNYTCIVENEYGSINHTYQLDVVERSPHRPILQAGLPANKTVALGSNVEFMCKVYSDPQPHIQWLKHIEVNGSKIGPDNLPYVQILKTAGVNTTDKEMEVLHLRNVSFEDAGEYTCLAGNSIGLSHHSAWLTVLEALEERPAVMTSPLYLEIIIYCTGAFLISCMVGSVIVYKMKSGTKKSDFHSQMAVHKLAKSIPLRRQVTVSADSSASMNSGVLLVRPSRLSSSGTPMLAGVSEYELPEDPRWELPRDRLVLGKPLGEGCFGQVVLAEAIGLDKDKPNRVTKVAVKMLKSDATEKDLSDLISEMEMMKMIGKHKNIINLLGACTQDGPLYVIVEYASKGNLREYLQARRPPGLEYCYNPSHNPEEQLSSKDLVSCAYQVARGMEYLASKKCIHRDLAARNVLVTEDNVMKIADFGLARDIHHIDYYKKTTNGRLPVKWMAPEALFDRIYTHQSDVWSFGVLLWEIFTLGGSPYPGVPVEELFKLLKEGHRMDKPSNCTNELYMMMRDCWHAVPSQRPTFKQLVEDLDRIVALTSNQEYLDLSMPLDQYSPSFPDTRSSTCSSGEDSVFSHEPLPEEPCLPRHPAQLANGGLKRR

[2] = target: T1, Fibroblast growth factor receptor 1; assay: Inhibition of FGFR1 in human BxPC3 cells assessed as reduction of Erk1/2 phosphorylation after 12 hrs by Western blot analysis; format: cell-based; conditions: BXPC-3
Summary of the method: (§2)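 BxPC3 cells plated at 3 × 10^5 per well, serum-starved 24 h, then treated 12 h with compound (1.25, 2.5, 5, 10 μM). Whole-cell lysates run on 10% SDS-PAGE and immunoblotted for phospho-FGFR1 (Tyr653/654), phospho-Erk1/2 (T202/Y204), phospho-Akt and totals, with GAPDH loading control.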
Target sequence in this assay (P11362 22-822 limits assumed): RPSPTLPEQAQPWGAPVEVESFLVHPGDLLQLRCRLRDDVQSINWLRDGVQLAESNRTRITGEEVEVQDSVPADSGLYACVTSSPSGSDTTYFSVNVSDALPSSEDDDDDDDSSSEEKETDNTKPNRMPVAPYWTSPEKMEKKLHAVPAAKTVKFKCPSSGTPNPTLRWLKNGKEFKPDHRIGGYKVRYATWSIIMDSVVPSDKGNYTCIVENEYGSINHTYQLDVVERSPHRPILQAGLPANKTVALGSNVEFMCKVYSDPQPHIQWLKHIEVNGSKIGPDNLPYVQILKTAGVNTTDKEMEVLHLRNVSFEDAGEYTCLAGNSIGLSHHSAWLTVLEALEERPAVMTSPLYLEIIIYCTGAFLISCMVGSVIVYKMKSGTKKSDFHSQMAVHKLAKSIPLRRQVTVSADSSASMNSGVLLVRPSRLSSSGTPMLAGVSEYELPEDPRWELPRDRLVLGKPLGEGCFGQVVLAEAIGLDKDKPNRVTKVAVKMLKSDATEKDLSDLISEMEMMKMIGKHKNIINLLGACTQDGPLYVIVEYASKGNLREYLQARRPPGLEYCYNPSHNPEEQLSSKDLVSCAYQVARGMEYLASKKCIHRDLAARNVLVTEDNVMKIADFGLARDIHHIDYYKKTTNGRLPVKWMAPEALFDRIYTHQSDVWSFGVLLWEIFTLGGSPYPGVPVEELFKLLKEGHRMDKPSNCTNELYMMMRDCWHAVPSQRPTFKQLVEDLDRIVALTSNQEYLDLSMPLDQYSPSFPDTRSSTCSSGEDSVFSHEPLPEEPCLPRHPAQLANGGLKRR

[3] = target: T1, Fibroblast growth factor receptor 1; assay: Inhibition of FGFR1 in human BxPC3 cells assessed as reduction of Akt phosphorylation at 10 uM after 12 hrs by Western blot analysis; format: cell-based; conditions: BXPC-3; summary of the method: as §2
Target sequence in this assay (P11362 22-822 limits assumed): as above

[4] = target: T1, Fibroblast growth factor receptor 1; assay: Inhibition of b-FGF-induced FGFR1 phosphorylation in human BxPC3 cells at 1.25 uM after 12 hrs by Western blot analysis; format: cell-based; conditions: BXPC-3; summary of the method: as §2
Target sequence in this assay (P11362 22-822 limits assumed): as above

[5] = target: T1, Fibroblast growth factor receptor 1; assay: Inhibition of b-FGF-induced FGFR1 phosphorylation in human BxPC3 cells at 10 uM after 12 hrs by Western blot analysis relative to control; format: cell-based; conditions: BXPC-3; summary of the method: as §2
Target sequence in this assay (P11362 22-822 limits assumed): as above

[6] = target: T1, Fibroblast growth factor receptor 1; assay: Inhibition of FGFR1 in human BxPC3 cells assessed as reduction of Erk1/2 phosphorylation at 10 uM after 12 hrs by Western blot analysis; format: cell-based; conditions: BXPC-3; summary of the method: as §2
Target sequence in this assay (P11362 22-822 limits assumed): as above

[7] = target: T1, Fibroblast growth factor receptor 1; assay: Inhibition of b-FGF-induced FGFR1 phosphorylation in human BxPC3 cells after 12 hrs by Western blot analysis; format: cell-based; conditions: BXPC-3; summary of the method: as §2
Target sequence in this assay (P11362 22-822 limits assumed): as above

Calf thymus DNA = assay: Binding affinity to calf thymus DNA at 20 uM by circular dichroism assay; format: nucleic-acid assay; conditions: Bos taurus

Row | Compound | pIC50 (BXPC-3) | pIC50 [1] | pIC50 (WI-38) | pIC50 (T-24) | also measured
1 | C=CCSc1ccc2c3c(cccc13)C1=NC(=O)C(C(=O)OCC)=C12 | 5.60 | 6.31 | 5.34 | 6.15 | inhibition [4]: Active; inhibition [5]: Active; inhibition [6]: Active; inhibition [3]: inactive; inhibition [7]: Dose-dependent effect
2 | CC1OCCC1Sc1ccc2c3c(cccc13)C1=NC(=O)C(C#N)=C12 (stereo not given) |  | < 5.00 |  |  | 
3 | C=CCSc1ccc2c3c(cccc13)C1=NC(=O)C(C#N)=C12 |  | < 5.00 |  |  | 
4 | CCCSc1ccc2c3c(cccc13)C1=NC(=O)C(C(=O)OCC)=C12 | 5.24 | < 5.00 | 5.02 | 5.77 | Activity (Calf thymus DNA): Active
5 | CCOC(=O)C1=C2C(=NC1=O)c1cccc3c(SC(C)C)ccc2c13 |  | < 5.00 |  |  | 
6 | CCOC(=O)C1=C2C(=NC1=O)c1cccc3c(SCCO)ccc2c13 |  | 6.49 |  |  | 

Now from value to compound, other results behind:

Row | pIC50 (BXPC-3) | pIC50 [1] | Compound | pIC50 (WI-38) | pIC50 (T-24) | also measured
7 | 5.60 | 6.67 | C=CCOC(=O)C1=C2C(=NC1=O)c1cccc3c(SCC=C)ccc2c13 | 4.71 | 5.18 | 
8 |  | 6.48 | Cc1c[nH]c(/C=C2\C(=O)Nc3ccccc32)c1CCC(=O)O |  |  | 
9 |  | < 5.00 | CC(C)Sc1ccc2c3c(cccc13)C1=NC(=O)C(C#N)=C12 |  |  | 
10 |  | < 5.00 | N#CC1=C2C(=NC1=O)c1cccc3c(SCCO)ccc2c13 |  |  | 
11 | 5.32 | 7.72 | C=CCOC(=O)C1=C2C(=NC1=O)c1cccc3cccc2c13 | 4.69 | 5.41 | inhibition [2]: Dose-dependent effect; inhibition [3]: inactive
12 |  | < 5.00 | N#CC1=C2C(=NC1=O)c1cccc3c(SCCc4cnccn4)ccc2c13 |  |  | 
13 | 4.86 | 6.24 | C=CCSc1ccc2c3c(cccc13)C1=NC(=O)C(C(=O)OCC(=O)SCCC)=C12 | < 4.00 | 4.14 | 
14 | 5.00 | 7.19 | CCCSC(=O)COC(=O)C1=C2C(=NC1=O)c1cccc3cccc2c13 | 4.60 | 4.98 | 
